Source: PubChem (Broad Institute)
IDH1 mut inh – inhibitors of human IDH1 R132H; inhibition, % at 10 µM; O75874; IDH1 R132H reductase, diaphorase/resazurin fluorescence, 60 min; actives 0.18% (n = 70,000); in the data active = inhibition above about 34%; inconclusive = no clear call, values can overlap the other calls; inactive = below about 11%;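 note: 0% = DMSO and 100% = no enzyme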
KDM4C inh – inhibitors of human demethylase GASC-1 KDM4C; Q9H3R0; GST-KDM4C 2-372, H3K9me3 peptide, LANCE TR-FRET; inhibition, % at 12.5 µM; actives 0.15% (n = 96,000); AID 720574;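 active = mean replicate inhibition above about 25%, with at least 55% of replicates also reaching it, limit read from the data, passing the limit was not always enough; inconclusive = only one of those two conditions met; inactive = neither condition met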
Target sequence (Q9H3R0 2-372 limits assumed): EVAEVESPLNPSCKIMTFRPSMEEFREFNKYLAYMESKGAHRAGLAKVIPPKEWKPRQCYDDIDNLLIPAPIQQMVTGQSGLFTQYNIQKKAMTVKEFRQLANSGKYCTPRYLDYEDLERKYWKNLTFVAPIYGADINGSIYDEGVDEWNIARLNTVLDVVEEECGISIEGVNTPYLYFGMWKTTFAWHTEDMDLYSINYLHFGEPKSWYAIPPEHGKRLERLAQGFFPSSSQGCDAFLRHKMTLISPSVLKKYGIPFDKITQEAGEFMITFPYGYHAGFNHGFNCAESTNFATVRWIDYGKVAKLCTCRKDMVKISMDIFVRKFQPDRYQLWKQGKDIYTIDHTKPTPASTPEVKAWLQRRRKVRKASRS
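Material: N-terminal GST-fused human GASC-1 (KDM4C) fragment, residues 2-372. Input: 10 nM enzyme. Incubation: enzyme reaction 30 min, then detection 60 min, both room temperature. Doses: one test concentration per compound. Read-out basis: inhibition from TR-FRET ratio decrease. Detection: LANCE TR-FRET, excitation 340 nm, emissions 618 and 671 nm.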
T cruzi growth-1 – inhibitors of T. cruzi proliferation. inhibition, % at 8.34 µM. actives 5.9% (n = 77,000). T. cruzi beta-gal in NIH3T3, GalScreen luminescence, 90 h;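 active = mean inhibition above about 93%, with at least 55% of replicates each passing it, limit read from the data, passing the limit was not always enough; inconclusive = only one of those two conditions holds; inactive = neither condition holds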
T cruzi growth-2 – blocks T. cruzi growth in NIH3T3 host cells | shares compounds with T cruzi growth-1 | T. cruzi beta-gal in NIH3T3, GalScreen luminescence, 90 h | inhibition, % at 8.35 µM | actives 72% (n = 5,600);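 active = mean replicate inhibition above about 95% and at least 55% of replicates individually reaching it, limit read from the data; inconclusive = only one of the two criteria is met; inactive = neither criterion is met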
T cruzi growth-3 – Trypanosoma cruzi proliferation inhibition; T. cruzi beta-gal in NIH3T3, GalScreen luminescence, 90 h; shares compounds with T cruzi growth-1; inhibition, % at 2.09 µM; actives 21% (n = 5,600); AID 651740;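 active = mean inhibition above about 95%, with at least 55% of replicates also reaching it, limit read from the data; inconclusive = meets just one of the two conditions; inactive = meets neither condition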;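 note: plate controls were neutral control median for no effect and positive control median for full effect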
NIH3T3 tox – cytotoxicity in mouse NIH/3T3 fibroblasts | actives 14% (n = 5,600) | shares compounds with T cruzi growth-1 | cytotoxicity (signal decrease), % at 8.35 µM | NIH/3T3 viability, CellTiter-Glo ATP luminescence, 90 h;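 active = mean signal decrease across replicates above about 35% based on untreated-well scatter, with enough replicates individually passing, limit read from the data; inconclusive = no rule stated though some were filed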;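 note: 0% = median of neutral control wells and 100% = median of positive control wells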
NIH3T3 tox 2 – NIH/3T3 (mouse) viability loss; shares compounds with T cruzi growth-1; NIH/3T3 viability, CellTiter-Glo ATP luminescence, 90 h; inhibition, % at 24.9 µM; actives 56% (n = 5,600);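 active = mean loss of cell viability signal at or above a set limit, and enough replicates individually reaching it; inconclusive = meets only the mean limit or only the replicate share; inactive = meets neither condition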;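 note: 0% = median of neutral control wells and 100% = median of positive control wells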
* hit, by the source's call; ? = inconclusive; nt = no result given. Only a selection was taken, and hits are over-represented in it overall.

SMILES	IDH1 mut inh	KDM4C inh	T cruzi growth-1	T cruzi growth-2	T cruzi growth-3	NIH3T3 tox	NIH3T3 tox 2
O=C(NCCN1CCCCC1)[C@@H]1[C@@H](CO)[C@@H]2Cn3c(cccc3=O)[C@H]1N2C(=O)C1CCCCC1	nt	-1	63	nt	nt	nt	nt
C[C@@H]1CN([C@H](C)CO)S(=O)(=O)c2ccc(C#CCN(C)C)cc2O[C@@H]1CN(C)C(=O)CC1CC1	-1	9	85	nt	nt	nt	nt
Cc1ccc2nc(-c3cccc(NC(=O)COc4ccc([N+](=O)[O-])cc4)c3)oc2c1	0	nt	nt	nt	nt	nt	nt
COc1ccccc1NC(=O)CSc1nnc(-c2ccc(Cl)cc2)o1	0	nt	nt	nt	nt	nt	nt
CCOC(=O)c1c(NC(=O)CN2C(=O)c3ccccc3C2=O)sc(C)c1C	0	nt	nt	nt	nt	nt	nt
C[C@@H]1CN([C@@H](C)CO)S(=O)(=O)c2ccc(C#CC3CC3)cc2O[C@H]1CN(C)C(=O)Nc1cc(F)ccc1F	nt	0	104*	106*	71	38*	33*
CCC(C)NC(=O)Cn1c(=O)n(-c2ccc(Cl)c(Cl)c2)c(=O)c2c(C)c(C)sc21 (configuration not stated)	2	nt	nt	nt	nt	nt	nt
CCCN(C)C[C@@H]1Oc2cc(C#CC3CCCC3)ccc2S(=O)(=O)N([C@@H](C)CO)C[C@H]1C	-2	4	103*	108*	77	39*	104*
C[C@@H]1CN([C@@H](C)CO)C(=O)c2cc(C#CCN(C)C)cnc2O[C@@H]1CN(C)Cc1ccc(-c2ccccc2)cc1	nt	8	112*	110*	107*	47*	105*
COc1ccccc1NC(=O)N[C@@H]1CC[C@H](CCn2cc(C3(O)CCCC3)nn2)O[C@@H]1CO	-1	0	109*	27	-47	-3	0
C[C@@H]1CN([C@H](C)CO)C(=O)Cc2cc(NC(=O)CCCCCC(=O)Nc3ccccc3N)ccc2O[C@@H]1CN(C)C(=O)Nc1cccc2ccccc12	0	nt	nt	nt	nt	nt	nt
COC(=O)CCSc1nc2sc3c(c2c(=O)n1-c1cccc(C)c1)CC(C)(C)OC3	2	nt	nt	nt	nt	nt	nt
O=C(COc1ccccc1[N+](=O)[O-])Nc1cc(-c2nc3ccccc3s2)c(Cl)cc1Cl	0	nt	nt	nt	nt	nt	nt
N#Cc1cccc(-c2ccc([C@@H]3[C@@H]4CN(S(=O)(=O)c5ccc(-c6ccccc6)cc5)C[C@H]3N4)cc2)c1	nt	-59	nt	nt	nt	nt	nt
CN1CCN(c2ccccc2NC(=O)COc2ccc([N+](=O)[O-])cc2)CC1	0	nt	nt	nt	nt	nt	nt
COC(=O)CCCCCCC(=O)N/N=C/c1cccc(O)c1O	0	nt	nt	nt	nt	nt	nt
O=C(CSc1nc2ccc(NC(=O)c3ccccc3F)cc2s1)c1cccc([N+](=O)[O-])c1	0	nt	nt	nt	nt	nt	nt
O=C(c1cnccn1)N1CC[C@@H]2[C@H]1c1cc(-c3cccc(F)c3)ccc1N[C@@H]2CO	nt	0	101*	104*	74	26	41*
C[C@@H]1CN([C@@H](C)CO)C(=O)c2cc(C#Cc3ccc(F)cc3)cnc2O[C@H]1CN(C)C(=O)Nc1ccc(F)cc1	0	-1	17	nt	nt	nt	nt
C[C@@H]1CN([C@@H](C)CO)S(=O)(=O)c2ccc(Br)cc2O[C@H]1CN(C)C(=O)c1cccc(F)c1	nt	-1	nt	nt	nt	nt	nt
C[C@@H]1CN([C@@H](C)CO)C(=O)c2cc(C#Cc3ccccn3)cnc2O[C@H]1CN(C)Cc1ccccc1	0	0	128*	105*	92	1	10
CN1c2ccc(C#Cc3cccnc3)cc2[C@@H]2[C@@H](CCN2C(=O)C2CCCCC2)[C@H]1CO	nt	1	119*	110*	57	41*	42*
COc1ccc(NC(=O)N(C)C[C@@H]2Oc3cc(-c4cccc(C(=O)N(C)C)c4)ccc3S(=O)(=O)N([C@H](C)CO)C[C@H]2C)cc1	0	1	nt	nt	nt	nt	nt
CC(NS(=O)(=O)c1ccc(Cl)cc1)C(=O)Nc1cccc2ccccc12 (configuration not stated)	1	nt	nt	nt	nt	nt	nt
COC(=O)CCCCCCC(=O)N/N=C/c1ccoc1	0	nt	nt	nt	nt	nt	nt
SMILES	IDH1 mut inh	KDM4C inh	T cruzi growth-1	T cruzi growth-2	T cruzi growth-3	NIH3T3 tox	NIH3T3 tox 2
COc1cc(NC(=O)COc2ccc(Cl)cc2Cl)c2ncccc2c1	-1	nt	nt	nt	nt	nt	nt
C[C@H]1CN([C@@H](C)CO)C(=O)Cc2cc(N(C)C)ccc2O[C@@H]1CN(C)Cc1ccc2c(c1)OCO2	0	7	107*	101*	63	1	12
O=C(C[C@H]1C[C@@H]2c3cc(NC(=O)c4ccc5c(c4)OCO5)ccc3O[C@@H]2[C@@H](CO)O1)NCc1ccc(Cl)cc1	0	1	101*	101*	56	21	25
CC(NS(=O)(=O)c1ccc(Br)cc1)C(=O)Nc1ccccc1 (configuration not stated)	0	nt	nt	nt	nt	nt	nt
O=C(Nc1cccc(F)c1)N1CCCCN2[C@H](CO)[C@@H](c3ccc(C#Cc4ccccc4)cc3)[C@H]2C1	nt	1	60	nt	nt	nt	nt
Cc1ccc(S(=O)(=O)Nc2ccc3c(c2)C(=O)N([C@H](C)CO)C[C@@H](C)[C@@H](CN(C)S(=O)(=O)c2ccc(C)cc2)OCCCC[C@@H](C)O3)cc1	nt	-2	93	nt	nt	nt	nt
O=C(NC1CCCC1)c1c(NC(=O)c2cc(-c3ccccn3)nc3ccccc23)sc2c1CCC2	0	nt	nt	nt	nt	nt	nt
CC(=O)NC[C@H]1[C@@H](c2ccccc2)[C@H](CO)N1C(=O)Cc1cccnc1	nt	1	66	nt	nt	nt	nt
CNC[C@H]1Oc2cc(C#Cc3cccc(OC)c3)ccc2S(=O)(=O)N([C@H](C)CO)C[C@@H]1C	0	-2	77	nt	nt	nt	nt
C[C@H]1CCCCO[C@@H](CN(C)Cc2ccc(C(F)(F)F)cc2)[C@@H](C)CN([C@@H](C)CO)C(=O)c2cc(NS(=O)(=O)c3ccccc3)ccc2O1	nt	1	76	nt	nt	nt	nt
COc1ccc(NC(=O)N(C)C[C@H]2Oc3cc(C#CCC(C)C)ccc3S(=O)(=O)N([C@@H](C)CO)C[C@@H]2C)cc1	0	1	95*	106*	61	13	89*
C[C@H](O)C#Cc1ccc([C@H]2[C@@H](CO)N3CCCCN(C(=O)c4cccc(F)c4)C[C@@H]23)cc1	nt	-1	104*	89	62	-14	24
O=C(C[C@H]1CC[C@H]2[C@@H](COC[C@H](O)CN2Cc2cccc(Cl)c2)O1)Nc1nccs1	nt	0	133*	?	25	23	20
